Assay results: ChEMBL document CHEMBL3044834, “Novel protoporphyrinogen oxidase inhibitors: 3H-pyrazolo[3,4-d][1,2,3]triazin-4-one derivatives” (J Agric Food Chem, 2008)

Test system: Digitaria sanguinalis
Assay: Herbicidal activity against Digitaria sanguinalis (hairy crabgrass) assessed as inhibition of fresh weed plant weight at 1500 g/ha using pre-emergence treatment protocol
Type: functional

Structure (SMILES) | inhibition at 1500 g/ha [%]
C#CCOc1cc(-n2nnc3nn(CC=C)cc3c2=O)c(F)cc1Cl | 79.6
C#CCOc1cc(-n2nnc3c(cnn3CC=C)c2=O)c(F)cc1Cl | 37.4

Test system: Amaranthus retroflexus
Assay: Herbicidal activity against Amaranthus retroflexus assessed as inhibition of fresh weed plant weight at 1500 g/ha using post-emergence treatment protocol
Type: functional
Summary of the method: (§1)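 Test compounds made up as emulsions by dissolving in 100 µL N,N-dimethylformamide, then adding a little Tween 20 and water. For post-emergence, weed seedlings at one leaf and one stem were sprayed at the same rates as the pre-emergence test. Fresh weight was recorded 15 days after treatment and expressed as percent inhibition versus controls. All treatments were run in triplicate.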

Structure (SMILES) | inhibition at 1500 g/ha [%]
C#CCOc1cc(-n2nnc3nn(CC=C)cc3c2=O)c(F)cc1Cl | 100
C#CCOc1cc(-n2nnc3c(cnn3CC=C)c2=O)c(F)cc1Cl | 88.6

Test system: Amaranthus retroflexus
Assay: Herbicidal activity against Amaranthus retroflexus assessed as inhibition of fresh weed plant weight at 1500 g/ha using pre-emergence treatment protocol
Type: functional

Structure (SMILES) | inhibition at 1500 g/ha [%]
C#CCOc1cc(-n2nnc3nn(CC=C)cc3c2=O)c(F)cc1Cl | 100
C#CCOc1cc(-n2nnc3c(cnn3CC=C)c2=O)c(F)cc1Cl | 87

Test system: Brassica rapa subsp. oleifera
Assay: Herbicidal activity against Brassica rapa subsp. oleifera assessed as inhibition of fresh weed plant weight at 187.5 g/ha using post-emergence treatment protocol
Type: functional
Summary of the method: as §1

Structure (SMILES) | inhibition at 187.5 g/ha [%]
C#CCOc1cc(-n2nnc3nn(CC=C)cc3c2=O)c(F)cc1Cl | 2.9
C#CCOc1cc(-n2nnc3c(cnn3CC=C)c2=O)c(F)cc1Cl | 0

Test system: Brassica rapa subsp. oleifera
Assay: Herbicidal activity against Brassica rapa subsp. oleifera assessed as inhibition of fresh weed plant weight at 375 g/ha using post-emergence treatment protocol
Type: functional
Summary of the method: as §1

Structure (SMILES) | inhibition at 375 g/ha [%]
C#CCOc1cc(-n2nnc3nn(CC=C)cc3c2=O)c(F)cc1Cl | 18.9
C#CCOc1cc(-n2nnc3c(cnn3CC=C)c2=O)c(F)cc1Cl | 3.4

Test system: Brassica rapa subsp. oleifera
Assay: Herbicidal activity against Brassica rapa subsp. oleifera assessed as inhibition of fresh weed plant weight at 750 g/ha using post-emergence treatment protocol
Type: functional
Summary of the method: as §1

Structure (SMILES) | inhibition at 750 g/ha [%]
C#CCOc1cc(-n2nnc3nn(CC=C)cc3c2=O)c(F)cc1Cl | 36.6
C#CCOc1cc(-n2nnc3c(cnn3CC=C)c2=O)c(F)cc1Cl | 7.4

Test system: Brassica rapa subsp. oleifera
Assay: Herbicidal activity against Brassica rapa subsp. oleifera assessed as inhibition of fresh weed plant weight at 187.5 g/ha using pre-emergence treatment protocol
Type: functional

Structure (SMILES) | inhibition at 187.5 g/ha [%]
C#CCOc1cc(-n2nnc3nn(CC=C)cc3c2=O)c(F)cc1Cl | 16.4
C#CCOc1cc(-n2nnc3c(cnn3CC=C)c2=O)c(F)cc1Cl | 0

Test system: Brassica rapa subsp. oleifera
Assay: Herbicidal activity against Brassica rapa subsp. oleifera assessed as inhibition of fresh weed plant weight at 375 g/ha using pre-emergence treatment protocol
Type: functional

Structure (SMILES) | inhibition at 375 g/ha [%]
C#CCOc1cc(-n2nnc3nn(CC=C)cc3c2=O)c(F)cc1Cl | 25.4
C#CCOc1cc(-n2nnc3c(cnn3CC=C)c2=O)c(F)cc1Cl | 0

Test system: Brassica rapa subsp. oleifera
Assay: Herbicidal activity against Brassica rapa subsp. oleifera assessed as inhibition of fresh weed plant weight at 750 g/ha using pre-emergence treatment protocol
Type: functional

Structure (SMILES) | inhibition at 750 g/ha [%]
C#CCOc1cc(-n2nnc3nn(CC=C)cc3c2=O)c(F)cc1Cl | 37.3
C#CCOc1cc(-n2nnc3c(cnn3CC=C)c2=O)c(F)cc1Cl | 0

Test system: Digitaria sanguinalis
Assay: Herbicidal activity against Digitaria sanguinalis (hairy crabgrass) assessed as inhibition of fresh weed plant weight at 1500 g/ha using post-emergence treatment protocol
Type: functional
Summary of the method: as §1

Structure (SMILES) | inhibition at 1500 g/ha [%]
C#CCOc1cc(-n2nnc3nn(CC=C)cc3c2=O)c(F)cc1Cl | 36.1
C#CCOc1cc(-n2nnc3c(cnn3CC=C)c2=O)c(F)cc1Cl | 41.3

Test system: Brassica rapa subsp. oleifera
Assay: Herbicidal activity against Brassica rapa subsp. oleifera assessed as inhibition of fresh weed plant weight at 1500 g/ha using post-emergence treatment protocol
Type: functional
Summary of the method: as §1

Structure (SMILES) | inhibition at 1500 g/ha [%]
C#CCOc1cc(-n2nnc3nn(CC=C)cc3c2=O)c(F)cc1Cl | 70.3
C#CCOc1cc(-n2nnc3c(cnn3CC=C)c2=O)c(F)cc1Cl | 18.5

Test system: Brassica rapa subsp. oleifera
Assay: Herbicidal activity against Brassica rapa subsp. oleifera assessed as inhibition of fresh weed plant weight at 1500 g/ha using pre-emergence treatment protocol
Type: functional

Structure (SMILES) | inhibition at 1500 g/ha [%]
C#CCOc1cc(-n2nnc3nn(CC=C)cc3c2=O)c(F)cc1Cl | 65.8
C#CCOc1cc(-n2nnc3c(cnn3CC=C)c2=O)c(F)cc1Cl | 7.4

Test system: Echinochloa crus-galli
Assay: Herbicidal activity against Echinochloa crus-galli (barnyard grass) assessed as inhibition of fresh weed plant weight at 750 g/ha using pre-emergence treatment protocol
Type: functional

Structure (SMILES) | inhibition at 750 g/ha [%]
C#CCOc1cc(-n2nnc3nn(CC=C)cc3c2=O)c(F)cc1Cl | 19.5
C#CCOc1cc(-n2nnc3c(cnn3CC=C)c2=O)c(F)cc1Cl | 0

Test system: Amaranthus retroflexus
Assay: Herbicidal activity against Amaranthus retroflexus assessed as inhibition of fresh weed plant weight at 750 g/ha using pre-emergence treatment protocol
Type: functional
Summary of the method: as §1

Structure (SMILES) | inhibition at 750 g/ha [%]
C#CCOc1cc(-n2nnc3nn(CC=C)cc3c2=O)c(F)cc1Cl | 93.4
C#CCOc1cc(-n2nnc3c(cnn3CC=C)c2=O)c(F)cc1Cl | 41

Test system: Amaranthus retroflexus
Assay: Herbicidal activity against Amaranthus retroflexus assessed as inhibition of fresh weed plant weight at 375 g/ha using pre-emergence treatment protocol
Type: functional

Structure (SMILES) | inhibition at 375 g/ha [%]
C#CCOc1cc(-n2nnc3nn(CC=C)cc3c2=O)c(F)cc1Cl | 90.2
C#CCOc1cc(-n2nnc3c(cnn3CC=C)c2=O)c(F)cc1Cl | 27.9

Test system: Digitaria sanguinalis
Assay: Herbicidal activity against Digitaria sanguinalis (hairy crabgrass) assessed as inhibition of fresh weed plant weight at 187.5 g/ha using pre-emergence treatment protocol
Type: functional

Structure (SMILES) | inhibition at 187.5 g/ha [%]
C#CCOc1cc(-n2nnc3nn(CC=C)cc3c2=O)c(F)cc1Cl | 2.2
C#CCOc1cc(-n2nnc3c(cnn3CC=C)c2=O)c(F)cc1Cl | 6.5

Test system: Amaranthus retroflexus
Assay: Herbicidal activity against Amaranthus retroflexus assessed as inhibition of fresh weed plant weight at 187.5 g/ha using post-emergence treatment protocol
Type: functional
Summary of the method: as §1

Structure (SMILES) | inhibition at 187.5 g/ha [%]
C#CCOc1cc(-n2nnc3nn(CC=C)cc3c2=O)c(F)cc1Cl | 22
C#CCOc1cc(-n2nnc3c(cnn3CC=C)c2=O)c(F)cc1Cl | 7.3

Test system: Digitaria sanguinalis
Assay: Herbicidal activity against Digitaria sanguinalis (hairy crabgrass) assessed as inhibition of fresh weed plant weight at 750 g/ha using post-emergence treatment protocol
Type: functional
Summary of the method: as §1

Structure (SMILES) | inhibition at 750 g/ha [%]
C#CCOc1cc(-n2nnc3nn(CC=C)cc3c2=O)c(F)cc1Cl | 13.9
C#CCOc1cc(-n2nnc3c(cnn3CC=C)c2=O)c(F)cc1Cl | 19.4

Test system: Amaranthus retroflexus
Assay: Herbicidal activity against Amaranthus retroflexus assessed as inhibition of fresh weed plant weight at 187.5 g/ha using pre-emergence treatment protocol
Type: functional

Structure (SMILES) | inhibition at 187.5 g/ha [%]
C#CCOc1cc(-n2nnc3nn(CC=C)cc3c2=O)c(F)cc1Cl | 41
C#CCOc1cc(-n2nnc3c(cnn3CC=C)c2=O)c(F)cc1Cl | 21.3

Test system: Amaranthus retroflexus
Assay: Herbicidal activity against Amaranthus retroflexus assessed as inhibition of fresh weed plant weight at 750 g/ha using post-emergence treatment protocol
Type: functional
Summary of the method: as §1

Structure (SMILES) | inhibition at 750 g/ha [%]
C#CCOc1cc(-n2nnc3nn(CC=C)cc3c2=O)c(F)cc1Cl | 100
C#CCOc1cc(-n2nnc3c(cnn3CC=C)c2=O)c(F)cc1Cl | 41.5

Test system: Amaranthus retroflexus
Assay: Herbicidal activity against Amaranthus retroflexus assessed as inhibition of fresh weed plant weight at 375 g/ha using post-emergence treatment protocol
Type: functional
Summary of the method: as §1

Structure (SMILES) | inhibition at 375 g/ha [%]
C#CCOc1cc(-n2nnc3nn(CC=C)cc3c2=O)c(F)cc1Cl | 100
C#CCOc1cc(-n2nnc3c(cnn3CC=C)c2=O)c(F)cc1Cl | 12.2

Test system: Echinochloa crus-galli
Assay: Herbicidal activity against Echinochloa crus-galli (barnyard grass) assessed as inhibition of fresh weed plant weight at 750 g/ha using post-emergence treatment protocol
Type: functional
Summary of the method: as §1

Structure (SMILES) | inhibition at 750 g/ha [%]
C#CCOc1cc(-n2nnc3nn(CC=C)cc3c2=O)c(F)cc1Cl | 9.3
C#CCOc1cc(-n2nnc3c(cnn3CC=C)c2=O)c(F)cc1Cl | 17.1

Test system: Echinochloa crus-galli
Assay: Herbicidal activity against Echinochloa crus-galli (barnyard grass) assessed as inhibition of fresh weed plant weight at 375 g/ha using post-emergence treatment protocol
Type: functional
Summary of the method: as §1

Structure (SMILES) | inhibition at 375 g/ha [%]
C#CCOc1cc(-n2nnc3nn(CC=C)cc3c2=O)c(F)cc1Cl | 0.5
C#CCOc1cc(-n2nnc3c(cnn3CC=C)c2=O)c(F)cc1Cl | 11.2

Test system: Echinochloa crus-galli
Assay: Herbicidal activity against Echinochloa crus-galli (barnyard grass) assessed as inhibition of fresh weed plant weight at 187.5 g/ha using post-emergence treatment protocol
Type: functional
Summary of the method: as §1

Structure (SMILES) | inhibition at 187.5 g/ha [%]
C#CCOc1cc(-n2nnc3nn(CC=C)cc3c2=O)c(F)cc1Cl | 0
C#CCOc1cc(-n2nnc3c(cnn3CC=C)c2=O)c(F)cc1Cl | 7.3

Test system: Digitaria sanguinalis
Assay: Herbicidal activity against Digitaria sanguinalis (hairy crabgrass) assessed as inhibition of fresh weed plant weight at 750 g/ha using pre-emergence treatment protocol
Type: functional

Structure (SMILES) | inhibition at 750 g/ha [%]
C#CCOc1cc(-n2nnc3nn(CC=C)cc3c2=O)c(F)cc1Cl | 47.8
C#CCOc1cc(-n2nnc3c(cnn3CC=C)c2=O)c(F)cc1Cl | 17.4

Test system: Digitaria sanguinalis
Assay: Herbicidal activity against Digitaria sanguinalis (hairy crabgrass) assessed as inhibition of fresh weed plant weight at 375 g/ha using pre-emergence treatment protocol
Type: functional

Structure (SMILES) | inhibition at 375 g/ha [%]
C#CCOc1cc(-n2nnc3nn(CC=C)cc3c2=O)c(F)cc1Cl | 6.5
C#CCOc1cc(-n2nnc3c(cnn3CC=C)c2=O)c(F)cc1Cl | 13

Test system: Digitaria sanguinalis
Assay: Herbicidal activity against Digitaria sanguinalis (hairy crabgrass) assessed as inhibition of fresh weed plant weight at 375 g/ha using post-emergence treatment protocol
Type: functional
Summary of the method: as §1

Structure (SMILES) | inhibition at 375 g/ha [%]
C#CCOc1cc(-n2nnc3nn(CC=C)cc3c2=O)c(F)cc1Cl | 8.3
C#CCOc1cc(-n2nnc3c(cnn3CC=C)c2=O)c(F)cc1Cl | 0

Test system: Digitaria sanguinalis
Assay: Herbicidal activity against Digitaria sanguinalis (hairy crabgrass) assessed as inhibition of fresh weed plant weight at 187.5 g/ha using post-emergence treatment protocol
Type: functional
Summary of the method: as §1

Structure (SMILES) | inhibition at 187.5 g/ha [%]
C#CCOc1cc(-n2nnc3nn(CC=C)cc3c2=O)c(F)cc1Cl | 0
C#CCOc1cc(-n2nnc3c(cnn3CC=C)c2=O)c(F)cc1Cl | 0

Test system: Echinochloa crus-galli
Assay: Herbicidal activity against Echinochloa crus-galli (barnyard grass) assessed as inhibition of fresh weed plant weight at 375 g/ha using pre-emergence treatment protocol
Type: functional
Summary of the method: as §1

Structure (SMILES) | inhibition at 375 g/ha [%]
C#CCOc1cc(-n2nnc3nn(CC=C)cc3c2=O)c(F)cc1Cl | 0
C#CCOc1cc(-n2nnc3c(cnn3CC=C)c2=O)c(F)cc1Cl | 0

Test system: Echinochloa crus-galli
Assay: Herbicidal activity against Echinochloa crus-galli (barnyard grass) assessed as inhibition of fresh weed plant weight at 187.5 g/ha using pre-emergence treatment protocol
Type: functional
Summary of the method: as §1

Structure (SMILES) | inhibition at 187.5 g/ha [%]
C#CCOc1cc(-n2nnc3nn(CC=C)cc3c2=O)c(F)cc1Cl | 0
C#CCOc1cc(-n2nnc3c(cnn3CC=C)c2=O)c(F)cc1Cl | 0

Test system: Echinochloa crus-galli
Assay: Herbicidal activity against Echinochloa crus-galli (barnyard grass) assessed as inhibition of fresh weed plant weight at 1500 g/ha using pre-emergence treatment protocol
Type: functional

Structure (SMILES) | inhibition at 1500 g/ha [%]
C#CCOc1cc(-n2nnc3nn(CC=C)cc3c2=O)c(F)cc1Cl | 40.9
C#CCOc1cc(-n2nnc3c(cnn3CC=C)c2=O)c(F)cc1Cl | 0

Test system: Echinochloa crus-galli
Assay: Herbicidal activity against Echinochloa crus-galli (barnyard grass) assessed as inhibition of fresh weed plant weight at 1500 g/ha using post-emergence treatment protocol
Type: functional
Summary of the method: as §1

Structure (SMILES) | inhibition at 1500 g/ha [%]
C#CCOc1cc(-n2nnc3nn(CC=C)cc3c2=O)c(F)cc1Cl | 20.3
C#CCOc1cc(-n2nnc3c(cnn3CC=C)c2=O)c(F)cc1Cl | 38.3
